Screening results from PubChem.
Most compounds without a hit are left out; they make up all but 3% or so of the library.
TAAR1 agonist = agonists of human TAAR1 | AID 624467 | CHO RD-HGA16 TAAR1, Fluo-8 calcium fluorescence; vehicle wells 0%, saturating PEA agonist 100% | activation, % at 3 µM | Q96RJ0 | 360,000 compounds, 0.99% hits;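 active means activation above the mean activation of all test compounds in the run plus 3 SD, cut at about 38% in these data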
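Test system: RD-HGA16 (CHO) cells co-expressing Gα16 and hTAAR1; dosing: one-point dosing at 3 µM (nominal); timing: 17-24 h seeding, 75 min 37 °C dye, 30 min RT; signal: kinetic Fluo-8 calcium fluorescence; read-out basis: % activation relative to PEA EC100 response; controls: DMSO and PEA EC100; replicates: n 1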
CHRM4 antagonist = CHRM4 antagonism in calcium assay | P08173 | CHO-hM4 cells, ACh EC80, Fluo-8 calcium fluorescence | inhibition, % at 3 µM | 360,000 compounds, 0.73% hits | AID 624125;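 active means inhibition above its plate's cutoff, the mean inhibition of sample wells plus 3 SD, cut at about 27% in these data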;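 further: 0% = acetylcholine EC80 with DMSO and 100% = DMSO without agonist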
Target sequence (P08173 whole entry, looked up): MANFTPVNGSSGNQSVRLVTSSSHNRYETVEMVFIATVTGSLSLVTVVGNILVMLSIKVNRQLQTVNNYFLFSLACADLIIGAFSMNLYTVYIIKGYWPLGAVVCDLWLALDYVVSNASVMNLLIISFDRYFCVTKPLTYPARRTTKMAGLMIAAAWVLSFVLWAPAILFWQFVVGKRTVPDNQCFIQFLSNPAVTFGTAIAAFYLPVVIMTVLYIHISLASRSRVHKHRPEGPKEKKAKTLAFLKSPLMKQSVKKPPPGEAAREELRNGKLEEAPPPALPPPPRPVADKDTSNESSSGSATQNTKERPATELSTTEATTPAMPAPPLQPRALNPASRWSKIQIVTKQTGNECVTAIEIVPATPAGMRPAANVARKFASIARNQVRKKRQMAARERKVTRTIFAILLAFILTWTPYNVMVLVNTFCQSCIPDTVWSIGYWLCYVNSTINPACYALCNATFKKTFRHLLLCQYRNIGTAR
TAAR1 antagonist = human TAAR1 antagonism; Q96RJ0; CHO RD-HGA16 TAAR1, Fluo-8 calcium fluorescence, antagonist; inhibition, % at 3 µM; 360,000 compounds, 1.5% hits;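 active means inhibition above a per-plate cutoff, the mean inhibition of test compounds on that plate plus 3 SD, cut at about 49% in these data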;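 further: 0% = DMSO plus EC80 beta-PEA response and 100% = DMSO alone without agonist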
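System: RD-HGA16 CHO cells with stable hTAAR1 and Gα16 | Probe or stimulus: EC80 β-phenethylamine stimulus | Dosing: 3 µM, single point | Times: Dye loading 75 min at 37 °C, then 30 min room temperature | Measured by: Fluo-8 calcium-sensitive fluorescence | Read-out basis: % inhibition of agonist calcium response | Replicates: n of 1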
M4 PAM = positive allosteric modulators of human muscarinic M4 receptor; activation, % at 3 µM; CHO-K1 hM4/Gqi5, Fluo-8 calcium fluorescence, ACh EC20; 0% = ACh EC20, 100% = maximal ACh; 360,000 compounds, 0.4% hits;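 active means activation above its plate's cutoff, the mean activation of sample wells plus 3 SD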
M4 ag = CHRM4 agonism in calcium assay. P08173. CHO-K1 hM4/Gqi5, Fluo-8 calcium fluorescence; vehicle 0%, full acetylcholine response 100%. activation, % at 3 µM. 360,000 compounds, 0.14% hits. AID 624127;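 active means activation above the run mean over all test wells plus 3 SD, cut at about 32% in these data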;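 further: peak over basal fluorescence ratio per well then scaled between controls; 0% = DMSO wells and 100% = acetylcholine at EC100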
An asterisk follows results filed as active.

Screening N#C/C(=C/c1ccc(N2CCCCCC2)o1)c1ccc(Cl)cc1 returned CHRM4 antagonist 27*, M4 PAM -12 and M4 ag 3.
`Cc1cccc(NC(=S)NN2CCN(C)CC2)c1C` gave TAAR1 agonist 9, CHRM4 antagonist 1, TAAR1 antagonist -24, M4 PAM 5 and M4 ag 0.
For COc1ccccc1C(=O)Nc1ccc(-c2nnc(SCC(=O)O)n2C)cc1 the results were TAAR1 agonist 6, CHRM4 antagonist 37*, TAAR1 antagonist 11, M4 PAM 19 and M4 ag 2.
`NC(=O)[C@@H]1CCCN1C(=O)[C@H]1O[C@@H](n2ccc(N)nc2=O)[C@H](O)[C@@H]1O` gave TAAR1 agonist 2 and TAAR1 antagonist 5.
Screening CCN(CC)c1ccc(/C=C2/C(=O)ON=C2C)cc1 returned TAAR1 agonist 23, CHRM4 antagonist 7, TAAR1 antagonist 9, M4 PAM 0 and M4 ag 6.
Screening CCCCOC(=O)CCn1c(=S)oc2ccccc21 returned TAAR1 agonist 44*, CHRM4 antagonist 10, TAAR1 antagonist 25, M4 PAM 9 and M4 ag -3.
`O=C(O)[C@@H]1C[C@@H](O)CN1` gave TAAR1 agonist 1 and TAAR1 antagonist 6.
For CCOC(=O)C1CCN(c2ncnc3c(C)csc23)CC1 the results were TAAR1 agonist 7, CHRM4 antagonist 35*, TAAR1 antagonist 7, M4 PAM -46 and M4 ag 22.
COc1ccc(NC(=O)c2c(-c3c(Cl)cccc3Cl)noc2C)c(OC)c1 was read as TAAR1 agonist 3, CHRM4 antagonist 0, TAAR1 antagonist -19, M4 PAM 3 and M4 ag -1.
For O=C(NCCO)N1c2ccccc2Sc2ccccc21 the results were TAAR1 agonist 1, CHRM4 antagonist 1, TAAR1 antagonist -22, M4 PAM -5 and M4 ag 0.
Screening O=C(Cc1ccc(Cl)cc1)Nc1ccc(SC(F)F)cc1 returned TAAR1 agonist 3, CHRM4 antagonist 9, TAAR1 antagonist 55*, M4 PAM -15 and M4 ag 8.
For COC(=O)c1ccc(-c2cccc(CN3CCN(c4ncc(Cc5ccccc5)cn4)CC3)c2)cc1 the results were TAAR1 agonist 3 and TAAR1 antagonist -34.
For CC(=O)c1ccc(N2CCC(c3cc(-c4ccc(Cl)cc4)n[nH]3)CC2)c([N+](=O)[O-])c1 the results were CHRM4 antagonist 29*, M4 PAM -16 and M4 ag 4.
Screening O=C(c1ccco1)N(CCC(c1ccccc1)c1ccco1)Cc1ccc(F)cc1 (configuration not stated) returned CHRM4 antagonist 8, M4 PAM -14 and M4 ag 0.
For CCOc1ccc(NC(=O)Nc2ccc3c(c2)N(C)C(=O)CS3)cc1 the results were TAAR1 agonist 13, CHRM4 antagonist 9, TAAR1 antagonist 52*, M4 PAM -10 and M4 ag 27.
Screening C[C@@H]1CN([C@H](C)CO)C(=O)CCCn2nncc2CO[C@@H]1CN(C)S(=O)(=O)c1ccc(-n2cccn2)cc1 returned TAAR1 agonist 1, CHRM4 antagonist -11, TAAR1 antagonist -4, M4 PAM 2 and M4 ag 1.
Clc1cccc(CN2CCN(c3ncc(Cc4ccccc4)cn3)CC2)c1Cl was read as TAAR1 agonist -1 and TAAR1 antagonist -10.
N#CCc1ccc(-c2cccc3nccn23)cc1 was read as TAAR1 agonist 1, CHRM4 antagonist 3, TAAR1 antagonist -6, M4 PAM 4 and M4 ag 1.
For NS(=O)(=O)c1ccc(NC(=O)Nc2ccc(Cl)cc2)cc1 the results were TAAR1 agonist 41*, CHRM4 antagonist 17, TAAR1 antagonist 38, M4 PAM -19 and M4 ag 4.
CN(c1ccc(OCC(=O)OCC(=O)Nc2ccc([N+](=O)[O-])cc2)cc1)S(=O)(=O)c1cccs1 was read as TAAR1 agonist 41*, CHRM4 antagonist 12, TAAR1 antagonist 60*, M4 PAM -7 and M4 ag 20.
Cc1cc2c(cc1C)-n1nnnc1C(N1CCCNCC1)C(=O)N2 (configuration not stated) was read as TAAR1 agonist 2, CHRM4 antagonist 3, TAAR1 antagonist 1, M4 PAM 2 and M4 ag 2.
CC(=O)n1cc([C@@H]2C=C(C(=O)NCc3ccccc3)O[C@H](OCc3ccc(CO)cc3)C2)c2ccccc21 was read as TAAR1 agonist 22, CHRM4 antagonist 0, TAAR1 antagonist 62*, M4 PAM -6 and M4 ag 27.
Screening CC(=O)c1ccc2c(c1)N(Cc1ccccc1)C(=O)C(C)S2 (configuration not stated) returned TAAR1 agonist 4, CHRM4 antagonist 0, TAAR1 antagonist 4, M4 PAM 0 and M4 ag 0.
For COC(=O)c1cc(NC(=O)CN(c2ccccc2OC)S(=O)(=O)c2ccccc2)ccc1Cl the results were TAAR1 agonist 7, CHRM4 antagonist 9, TAAR1 antagonist 51*, M4 PAM -17 and M4 ag 10.
Screening CCc1nc2ccc(C(=O)Nc3cccc(OCC(=O)N(C)C)c3)cn2c1N(C)Cc1ccc(OC)cc1 returned TAAR1 agonist 11, CHRM4 antagonist 4, TAAR1 antagonist 54*, M4 PAM -11 and M4 ag 15.
Screening COC(=O)c1cc(NC(=O)CN(c2cccc(OC)c2)S(=O)(=O)c2ccccc2)ccc1Cl returned TAAR1 agonist 7, CHRM4 antagonist 8, TAAR1 antagonist 40, M4 PAM -5 and M4 ag 10.
Screening O=C(O)C1(Nc2ccccc2)CCCC1 returned TAAR1 agonist 1, CHRM4 antagonist 2, TAAR1 antagonist -1, M4 PAM 0 and M4 ag 0.
`CC(=O)Nc1ccc(Nc2nnc(-c3ccc(C)c(S(=O)(=O)NCC4CCCO4)c3)c3ccccc23)cc1` (configuration not stated) gave TAAR1 agonist 4, CHRM4 antagonist -2, TAAR1 antagonist -25, M4 PAM -6 and M4 ag 0.
Screening Cc1ccc(C(=O)N2CCc3cc4c(cc3C2C)OCCCO4)cc1 (configuration not stated) returned TAAR1 agonist 1, CHRM4 antagonist 0, TAAR1 antagonist -24, M4 PAM -16 and M4 ag 6.
O=C(Nc1cccc(Br)c1)C1CCCC1 was read as TAAR1 agonist 9, CHRM4 antagonist -4, TAAR1 antagonist 4, M4 PAM 14* and M4 ag 0.
`COc1ccc(OCC(O)CNCCOc2ccccc2OC)c(C(C)(C)C)c1` (configuration not stated) gave TAAR1 agonist 50*, CHRM4 antagonist 6, TAAR1 antagonist 12, M4 PAM -7 and M4 ag 20.
